Laboratory results taken from ChEMBL document CHEMBL2384952, “Synthesis, antifungal and cytotoxic activities of 2-aryl-3-((piperidin-1-yl)ethyl)thiazolidinones” (Eur J Med Chem, 2013).
≈ marks a conversion by molar mass, not a printed value.

Key:
Vero [1] = experiment: Cytotoxicity against African green monkey Vero cells at 12.3 ug/mL by neutral red dye uptake assay relative to control; type: cell-based; conditions: chlorocebus sabaeus
Method in brief: (§1)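 Vero cells (over 99% viable by trypan blue exclusion) were exposed to serial compound dilutions in E-MEM, with fresh E-MEM as negative control, for 72 h at 37 °C, 5% CO2. Cells were then given 3.3 mg/L neutral red for 2 h, and the dye was extracted with 50% ethanol/1% acetic acid. A540 was read, and viability was calculated as treated/control absorbance × 100.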

Vero [2] = experiment: Cytotoxicity against African green monkey Vero cells at 25 ug/mL by neutral red dye uptake assay relative to control; type: cell-based; conditions: chlorocebus sabaeus; method in brief: as §1
Vero [3] = experiment: Cytotoxicity against African green monkey Vero cells at 49 ug/mL by neutral red dye uptake assay relative to control; type: cell-based; conditions: chlorocebus sabaeus; method in brief: as §1
Vero [4] = experiment: Cytotoxicity against African green monkey Vero cells at 98 ug/mL by neutral red dye uptake assay relative to control; type: cell-based; conditions: chlorocebus sabaeus; method in brief: as §1
Vero [5] = experiment: Cytotoxicity against African green monkey Vero cells at 197 ug/mL by neutral red dye uptake assay relative to control; type: cell-based; conditions: chlorocebus sabaeus; method in brief: as §1
Vero [6] = experiment: Cytotoxicity against African green monkey Vero cells at 394 ug/mL by neutral red dye uptake assay relative to control; type: cell-based; conditions: chlorocebus sabaeus; method in brief: as §1
Vero [7] = experiment: Cytotoxicity against African green monkey Vero cells at 787 ug/mL by neutral red dye uptake assay relative to control; type: cell-based; conditions: chlorocebus sabaeus; method in brief: as §1
Vero [8] = experiment: Cytotoxicity against African green monkey Vero cells at 1575 ug/mL by neutral red dye uptake assay relative to control; type: cell-based; conditions: chlorocebus sabaeus; method in brief: as §1
Vero [9] = experiment: Cytotoxicity against African green monkey Vero cells at 3150 ug/mL by neutral red dye uptake assay relative to control; type: cell-based; conditions: chlorocebus sabaeus; method in brief: as §1
Candida parapsilosis = experiment: Antifungal activity against Candida parapsilosis after 48 hrs by CLSI M27A3 broth microdilution method; type: functional; conditions: Lodderomyces parapsilosis
Method in brief: (§2)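 Yeasts were kept on Sabouraud dextrose agar and subcultured at 35 °C for at least 2 days. They were suspended in saline to McFarland 0.5 and diluted in RPMI. Ten successive dilutions were made from a 1.6 mg/mL DMSO stock per CLSI broth microdilution, then incubated at 37 °C for 48 h. Growth was read visually against a growth-control well, and MIC is the lowest concentration inhibiting growth.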

Geotrichum = experiment: Antifungal activity against Geotrichum species after 48 hrs by CLSI M27A3 broth microdilution method; type: functional; method in brief: as §2
Papiliotrema laurentii = experiment: Antifungal activity against Cryptococcus laurentii after 48 hrs by CLSI M27A3 broth microdilution method; type: functional; method in brief: as §2
Rhodotorula [10] = experiment: Antifungal activity against Rhodotorula species after 48 hrs by CLSI M27A3 broth microdilution method; type: functional; method in brief: as §2
Candida albicans = experiment: Antifungal activity against Candida albicans after 48 hrs by CLSI M27A3 broth microdilution method; type: functional; method in brief: as §2
Trichosporon asahii = experiment: Antifungal activity against Trichosporon asahii after 48 hrs by CLSI M27A3 broth microdilution method; type: functional; method in brief: as §2
[11] = system: Meyerozyma guilliermondii; experiment: Antifungal activity against Candida guilliermondii after 48 hrs by CLSI M27A3 broth microdilution method; type: functional; method in brief: as §2
Rhodotorula [12] = experiment: Ratio of fluconazole MIC to compound MIC for Rhodotorula species; type: functional
Rhodotorula [13] = experiment: Ratio of fluconazole MFC to compound MFC for Rhodotorula species; type: functional

O=C1CSC(c2ccccc2F)N1CCN1CCCCC1 (stereo not drawn)
Cell viability (Vero [1]): 100% | Cell viability (Vero [2]): 100% | Cell viability (Vero [3]): 95% | Cell viability (Vero [4]): 82% | Cell viability (Vero [5]): 65% | Cell viability (Vero [6]): 45% | Cell viability (Vero [7]): 10% | Cell viability (Vero [8]): 10% | Cell viability (Vero [9]): 10% | MFC (Candida parapsilosis): 100 µg/mL (≈ 324 µM) | MIC (Candida parapsilosis): 100 µg/mL (≈ 324 µM) | MFC (Geotrichum): > 400 µg/mL | MIC (Geotrichum): > 400 µg/mL | MFC (Papiliotrema laurentii): 100 µg/mL (≈ 324 µM) | MIC (Papiliotrema laurentii): 100 µg/mL (≈ 324 µM) | MFC (Rhodotorula [10]): 36 µg/mL (≈ 117 µM) | MIC (Rhodotorula [10]): 36 µg/mL (≈ 117 µM) | MFC (Candida albicans): 100 µg/mL (≈ 324 µM) | MIC (Candida albicans): 100 µg/mL (≈ 324 µM) | MFC (Trichosporon asahii): > 400 µg/mL | MIC (Trichosporon asahii): > 400 µg/mL | MFC [11]: 133 µg/mL (≈ 431 µM) | MIC [11]: 133 µg/mL (≈ 431 µM)

O=C1CSC(c2cccc(F)c2)N1CCN1CCCCC1 (stereo not drawn)
Cell viability (Vero [1]): 100% | Cell viability (Vero [2]): 100% | Cell viability (Vero [3]): 97% | Cell viability (Vero [4]): 92% | Cell viability (Vero [5]): 84% | Cell viability (Vero [6]): 60% | Cell viability (Vero [7]): 27% | Cell viability (Vero [8]): 17% | Cell viability (Vero [9]): 13% | MFC (Candida parapsilosis): 100 µg/mL (≈ 324 µM) | MIC (Candida parapsilosis): 100 µg/mL (≈ 324 µM) | MFC (Geotrichum): > 400 µg/mL | MIC (Geotrichum): > 400 µg/mL | MFC (Papiliotrema laurentii): 100 µg/mL (≈ 324 µM) | MIC (Papiliotrema laurentii): 100 µg/mL (≈ 324 µM) | MFC (Rhodotorula [10]): 33.5 µg/mL (≈ 109 µM) | MIC (Rhodotorula [10]): 33.5 µg/mL (≈ 109 µM) | MFC (Candida albicans): 150 µg/mL (≈ 486 µM) | MIC (Candida albicans): 150 µg/mL (≈ 486 µM) | MFC (Trichosporon asahii): > 400 µg/mL | MIC (Trichosporon asahii): > 400 µg/mL | MFC [11]: 100 µg/mL (≈ 324 µM) | MIC [11]: 100 µg/mL (≈ 324 µM)

O=C1CSC(c2ccc(F)cc2)N1CCN1CCCCC1 (stereo not drawn)
Cell viability (Vero [1]): 100% | Cell viability (Vero [2]): 100% | Cell viability (Vero [3]): 100% | Cell viability (Vero [4]): 87% | Cell viability (Vero [5]): 73% | Cell viability (Vero [6]): 52% | Cell viability (Vero [7]): 17% | Cell viability (Vero [8]): 14% | Cell viability (Vero [9]): 11% | MFC (Candida parapsilosis): 100 µg/mL (≈ 324 µM) | MIC (Candida parapsilosis): 100 µg/mL (≈ 324 µM) | MFC (Geotrichum): 50 µg/mL (≈ 162 µM) | MIC (Geotrichum): 50 µg/mL (≈ 162 µM) | MFC (Papiliotrema laurentii): 100 µg/mL (≈ 324 µM) | MIC (Papiliotrema laurentii): 100 µg/mL (≈ 324 µM) | MFC (Rhodotorula [10]): 25 µg/mL (≈ 81.1 µM) | MIC (Rhodotorula [10]): 25 µg/mL (≈ 81.1 µM) | MFC (Candida albicans): 45 µg/mL (≈ 146 µM) | MIC (Candida albicans): 45 µg/mL (≈ 146 µM) | MFC (Trichosporon asahii): 100 µg/mL (≈ 324 µM) | MIC (Trichosporon asahii): 100 µg/mL (≈ 324 µM) | MFC [11]: 100 µg/mL (≈ 324 µM) | MIC [11]: 100 µg/mL (≈ 324 µM)

O=C1CSC(c2ccccc2Cl)N1CCN1CCCCC1 (stereo not drawn)
Cell viability (Vero [1]): 100% | Cell viability (Vero [2]): 100% | Cell viability (Vero [3]): 100% | Cell viability (Vero [4]): 94% | Cell viability (Vero [5]): 71% | Cell viability (Vero [6]): 31% | Cell viability (Vero [7]): 38% | Cell viability (Vero [8]): 16% | Cell viability (Vero [9]): 22% | MFC (Candida parapsilosis): 100 µg/mL (≈ 308 µM) | MIC (Candida parapsilosis): 100 µg/mL (≈ 308 µM) | MFC (Geotrichum): 50 µg/mL (≈ 154 µM) | MIC (Geotrichum): 50 µg/mL (≈ 154 µM) | MFC (Papiliotrema laurentii): 100 µg/mL (≈ 308 µM) | MIC (Papiliotrema laurentii): 100 µg/mL (≈ 308 µM) | MFC (Rhodotorula [10]): 33 µg/mL (≈ 102 µM) | MIC (Rhodotorula [10]): 33 µg/mL (≈ 102 µM) | MFC (Candida albicans): 75 µg/mL (≈ 231 µM) | MIC (Candida albicans): 75 µg/mL (≈ 231 µM) | MFC (Trichosporon asahii): 66.5 µg/mL (≈ 205 µM) | MIC (Trichosporon asahii): 66.5 µg/mL (≈ 205 µM) | MFC [11]: 100 µg/mL (≈ 308 µM) | MIC [11]: 100 µg/mL (≈ 308 µM)

O=C1CSC(c2cccc(Cl)c2)N1CCN1CCCCC1 (stereo not drawn)
Cell viability (Vero [1]): 100% | Cell viability (Vero [2]): 100% | Cell viability (Vero [3]): 100% | Cell viability (Vero [4]): 100% | Cell viability (Vero [5]): 77% | Cell viability (Vero [6]): 45% | Cell viability (Vero [7]): 31% | Cell viability (Vero [8]): 20% | Cell viability (Vero [9]): 15% | MFC (Candida parapsilosis): 100 µg/mL (≈ 308 µM) | MIC (Candida parapsilosis): 100 µg/mL (≈ 308 µM) | MFC (Geotrichum): 50 µg/mL (≈ 154 µM) | MIC (Geotrichum): 50 µg/mL (≈ 154 µM) | MFC (Papiliotrema laurentii): 100 µg/mL (≈ 308 µM) | MIC (Papiliotrema laurentii): 100 µg/mL (≈ 308 µM) | MFC (Rhodotorula [10]): 25 µg/mL (≈ 77 µM) | MIC (Rhodotorula [10]): 25 µg/mL (≈ 77 µM) | MFC (Candida albicans): 62 µg/mL (≈ 191 µM) | MIC (Candida albicans): 62 µg/mL (≈ 191 µM) | MFC (Trichosporon asahii): 100 µg/mL (≈ 308 µM) | MIC (Trichosporon asahii): 100 µg/mL (≈ 308 µM) | MFC [11]: 100 µg/mL (≈ 308 µM) | MIC [11]: 100 µg/mL (≈ 308 µM)

O=C1CSC(c2ccc(Cl)cc2)N1CCN1CCCCC1 (stereo not drawn)
Cell viability (Vero [1]): 90% | Cell viability (Vero [2]): 84% | Cell viability (Vero [3]): 84% | Cell viability (Vero [4]): 74% | Cell viability (Vero [5]): 68% | Cell viability (Vero [6]): 28% | Cell viability (Vero [7]): 15% | Cell viability (Vero [8]): 13% | Cell viability (Vero [9]): 11% | MFC (Candida parapsilosis): 100 µg/mL (≈ 308 µM) | MIC (Candida parapsilosis): 100 µg/mL (≈ 308 µM) | MFC (Geotrichum): 50 µg/mL (≈ 154 µM) | MIC (Geotrichum): 50 µg/mL (≈ 154 µM) | MFC (Papiliotrema laurentii): 100 µg/mL (≈ 308 µM) | MIC (Papiliotrema laurentii): 100 µg/mL (≈ 308 µM) | MFC (Rhodotorula [10]): 50 µg/mL (≈ 154 µM) | MIC (Rhodotorula [10]): 50 µg/mL (≈ 154 µM) | MFC (Candida albicans): 62 µg/mL (≈ 191 µM) | MIC (Candida albicans): 62 µg/mL (≈ 191 µM) | MFC (Trichosporon asahii): 50 µg/mL (≈ 154 µM) | MIC (Trichosporon asahii): 50 µg/mL (≈ 154 µM) | MFC [11]: 100 µg/mL (≈ 308 µM) | MIC [11]: 100 µg/mL (≈ 308 µM)

COc1ccccc1C1SCC(=O)N1CCN1CCCCC1 (stereo not drawn)
Cell viability (Vero [1]): 100% | Cell viability (Vero [2]): 100% | Cell viability (Vero [3]): 100% | Cell viability (Vero [4]): 100% | Cell viability (Vero [5]): 72% | Cell viability (Vero [6]): 67% | Cell viability (Vero [7]): 30% | Cell viability (Vero [8]): 17% | Cell viability (Vero [9]): 5% | Ratio (Rhodotorula [12]): 1.6 | Ratio (Rhodotorula [13]): 1.6 | MFC (Candida parapsilosis): 100 µg/mL (≈ 312 µM) | MIC (Candida parapsilosis): 100 µg/mL (≈ 312 µM) | MFC (Geotrichum): 41.5 µg/mL (≈ 130 µM) | MIC (Geotrichum): 41.5 µg/mL (≈ 130 µM) | MFC (Papiliotrema laurentii): 100 µg/mL (≈ 312 µM) | MIC (Papiliotrema laurentii): 100 µg/mL (≈ 312 µM) | MFC (Rhodotorula [10]): 16.5 µg/mL (≈ 51.5 µM) | MIC (Rhodotorula [10]): 16.5 µg/mL (≈ 51.5 µM) | MFC (Candida albicans): 100 µg/mL (≈ 312 µM) | MIC (Candida albicans): 100 µg/mL (≈ 312 µM) | MFC (Trichosporon asahii): 50 µg/mL (≈ 156 µM) | MIC (Trichosporon asahii): 50 µg/mL (≈ 156 µM) | MFC [11]: 100 µg/mL (≈ 312 µM) | MIC [11]: 100 µg/mL (≈ 312 µM)
